Reference: ChEMBL document CHEMBL4014339, “Discovery of 1,4-Benzodiazepine-2,5-dione (BZD) Derivatives as Dual Nucleotide Binding Oligomerization Domain Containing 1/2 (NOD1/NOD2) Antagonists Sensitizing Paclitaxel (PTX) To Suppress Lewis Lung Carcinoma (LLC) Growth in Vivo” (J Med Chem, 2017)
Active and inactive are the calls of the source. No cut-off for these calls is given here.

Columns and labels:
[1] = target: T1, Nucleotide-binding oligomerization domain-containing protein 2 (Homo sapiens, UniProt Q9HC29); test: Antagonist activity at human NOD2 expressed in HEK-Blue cells assessed as inhibition of MDP-stimulated cell activation at 10 uM preincubated for 3 hrs followed by MDP addition measured after 20 hrs by SEAP reporter gene assay; assay type: cell-based
Summary of the method: (§1)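 HEK-Blue hNOD1 or hNOD2 cells preincubated with compound 3 h, then stimulated 20 h with C12-iE-DAP 50 ng/mL (NOD1) or MDP 100 ng/mL (NOD2); SEAP in supernatant quantified. Primary screen at 10 μM, hits repeated in triplicate; IC50 from dose-response, mean ± SD (n = 3), only for compounds reaching ≥50% inhibition at the screening concentration.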

[2] = target: T2, Nucleotide-binding oligomerization domain-containing protein 1 (Homo sapiens) (UniProt Q9Y239); test: Antagonist activity at human NOD1 expressed in HEK-Blue cells assessed as inhibition of C12-iE-DAP-stimulated cell activation at 10 uM preincubated for 3 hrs followed by C12-iE-DAP addition measured after 20 hrs by SEAP reporter gene assay; assay type: cell-based; summary of the method: as §1
T2 sequence (whole entry): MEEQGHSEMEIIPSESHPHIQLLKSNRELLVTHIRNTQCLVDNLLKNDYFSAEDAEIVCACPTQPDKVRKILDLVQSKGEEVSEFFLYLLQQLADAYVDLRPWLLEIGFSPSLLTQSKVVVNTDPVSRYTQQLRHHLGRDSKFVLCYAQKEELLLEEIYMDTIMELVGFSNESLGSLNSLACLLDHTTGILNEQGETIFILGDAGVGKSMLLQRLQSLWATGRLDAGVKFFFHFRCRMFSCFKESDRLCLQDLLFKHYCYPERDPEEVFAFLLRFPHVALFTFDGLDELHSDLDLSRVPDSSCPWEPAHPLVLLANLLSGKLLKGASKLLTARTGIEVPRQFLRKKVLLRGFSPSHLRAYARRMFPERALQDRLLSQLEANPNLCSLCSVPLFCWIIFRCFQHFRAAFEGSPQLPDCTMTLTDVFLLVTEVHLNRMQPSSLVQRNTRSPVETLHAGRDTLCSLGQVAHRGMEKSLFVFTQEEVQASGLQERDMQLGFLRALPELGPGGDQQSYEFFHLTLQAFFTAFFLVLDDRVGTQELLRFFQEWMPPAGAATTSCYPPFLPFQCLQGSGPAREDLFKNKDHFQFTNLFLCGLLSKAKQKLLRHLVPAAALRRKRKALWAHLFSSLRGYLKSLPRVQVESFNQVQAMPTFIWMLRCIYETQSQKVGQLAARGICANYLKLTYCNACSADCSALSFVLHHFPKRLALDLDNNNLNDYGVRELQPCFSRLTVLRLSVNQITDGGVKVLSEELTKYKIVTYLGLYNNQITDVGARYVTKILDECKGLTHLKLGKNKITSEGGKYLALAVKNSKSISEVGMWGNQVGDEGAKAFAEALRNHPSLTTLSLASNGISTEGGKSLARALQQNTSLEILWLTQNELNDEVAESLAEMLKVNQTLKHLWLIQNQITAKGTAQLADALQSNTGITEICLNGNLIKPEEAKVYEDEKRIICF

[3] = target: T1, Nucleotide-binding oligomerization domain-containing protein 2; test: Antagonist activity at human NOD2 expressed in HEK-Blue cells assessed as inhibition of MDP-stimulated cell activation preincubated for 3 hrs followed by MDP addition measured after 20 hrs by SEAP reporter gene assay; assay type: cell-based; summary of the method: as §1
[4] = target: T1, Nucleotide-binding oligomerization domain-containing protein 2; test: Antagonist activity at human NOD2 expressed in HEK-Blue cells assessed as inhibition of MDP-stimulated cell activation at 5 uM preincubated for 3 hrs followed by MDP addition measured after 20 hrs by SEAP reporter gene assay; assay type: cell-based
[5] = Cytotoxicity against HEK-Blue cells by SRB assay; assay type: cell-based; conditions: human
[6] = target: T3, Nucleotide-binding oligomerization domain-containing protein 1 (Homo sapiens, UniProt Q9Y239); test: Antagonist activity at human NOD1 expressed in HEK-blue cells assessed as inhibition of C12-iE-DAP-stimulated cell activation preincubated for 3 hrs followed by C12-iE-DAP addition measured after 20 hrs by SEAP reporter gene assay; assay type: cell-based; summary of the method: as §1
T3 sequence (Q9Y239 whole entry): T2 sequence (whole entry)

[7] = target: T2, Nucleotide-binding oligomerization domain-containing protein 1 (Homo sapiens); test: Antagonist activity at human NOD1 expressed in HEK-blue cells assessed as inhibition of C12-iE-DAP-stimulated cell activation at 5 uM preincubated for 3 hrs followed by C12-iE-DAP addition measured after 20 hrs by SEAP reporter gene assay; assay type: cell-based
[8] = test system: Lewis lung carcinoma cell line; test: Antitumor activity against mouse LLC cells implanted in C57BL/6 mouse assessed as tumor weight inhibition at 12 mg/kg, iv administered every 4 days measured 11 days after tumor implantation; assay type: functional, organism-based
[9] = target: T2, Nucleotide-binding oligomerization domain-containing protein 1 (Homo sapiens); test: Inhibition of NOD1 in human PBMC-derived macrophages assessed as reduction in C12-iE-DAP-stimulated TNFalpha mRNA expression at 1 uM preincubated for 1 hr followed by C12-iE-DAP stimulation for 90 mins by RT-qPCR analysis
Summary of the method: (§2)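 Human CD14+ monocytes from donor PBMC, differentiated 7 days with M-CSF 20 ng/mL to macrophages; 1.0 × 10^6 cells pretreated 1 h with compound (final 0.1% DMSO), then C12-iE-DAP 500 ng/mL or MDP 5 μg/mL for 90 min. IL-6/TNF-α mRNA by qRT-PCR, normalized to GAPDH; stimulated response set to 100%.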

[10] = target: T2, Nucleotide-binding oligomerization domain-containing protein 1 (Homo sapiens); test: Inhibition of NOD1 in human PBMC-derived macrophages assessed as reduction in C12-iE-DAP-stimulated IL6 mRNA expression at 1 uM preincubated for 1 hr followed by C12-iE-DAP stimulation for 90 mins by RT-qPCR analysis; summary of the method: as §2

T1 sequence (Q9HC29 whole entry, the tested form may be a part): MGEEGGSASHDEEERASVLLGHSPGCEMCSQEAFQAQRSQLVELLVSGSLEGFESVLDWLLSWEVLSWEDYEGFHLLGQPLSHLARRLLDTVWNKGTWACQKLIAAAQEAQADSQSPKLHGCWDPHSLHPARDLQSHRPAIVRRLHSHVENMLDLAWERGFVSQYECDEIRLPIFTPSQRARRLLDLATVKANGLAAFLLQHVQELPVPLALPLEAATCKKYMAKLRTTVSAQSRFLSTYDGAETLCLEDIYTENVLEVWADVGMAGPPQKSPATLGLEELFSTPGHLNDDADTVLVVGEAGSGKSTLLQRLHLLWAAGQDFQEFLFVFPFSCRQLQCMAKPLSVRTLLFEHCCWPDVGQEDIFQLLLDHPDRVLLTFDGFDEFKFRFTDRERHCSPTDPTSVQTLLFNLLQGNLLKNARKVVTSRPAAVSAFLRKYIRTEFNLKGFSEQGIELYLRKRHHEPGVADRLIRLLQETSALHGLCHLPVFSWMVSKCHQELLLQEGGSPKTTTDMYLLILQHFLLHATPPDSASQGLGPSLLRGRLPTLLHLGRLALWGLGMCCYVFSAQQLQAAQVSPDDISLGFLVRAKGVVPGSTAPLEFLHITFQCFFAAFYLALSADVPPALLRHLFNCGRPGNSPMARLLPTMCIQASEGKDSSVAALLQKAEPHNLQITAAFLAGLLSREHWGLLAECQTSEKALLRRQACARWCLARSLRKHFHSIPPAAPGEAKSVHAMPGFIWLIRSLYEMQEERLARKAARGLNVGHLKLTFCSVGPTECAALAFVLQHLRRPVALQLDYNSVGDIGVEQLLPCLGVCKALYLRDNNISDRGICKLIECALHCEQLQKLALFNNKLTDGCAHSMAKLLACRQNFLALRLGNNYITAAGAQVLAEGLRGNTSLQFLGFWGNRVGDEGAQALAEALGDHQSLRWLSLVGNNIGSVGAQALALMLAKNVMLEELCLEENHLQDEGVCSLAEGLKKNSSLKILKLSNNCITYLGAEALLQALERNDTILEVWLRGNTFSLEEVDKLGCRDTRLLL

SMILES | inhibition [1] [%] | inhibition [2] [%] | IC50 [3] [nM] | inhibition [4] [%] | Activity [5] | IC50 [6] [nM] | inhibition [7] [%] | TGI [8] | inhibition [9] | inhibition [10]
CN(C)c1cccc(Oc2cc3c(cc2NC(=O)COCc2ccc(C(F)(F)F)cc2)NC(=O)[C@@H](CCC(=O)N2CCC(F)CC2)NC3=O)c1 | 94.7 | 92.6 | 420 | 91.7 | Toxic | 580 | 90.2 | – | – | –
COC(=O)CC[C@H]1NC(=O)c2cc(Oc3cccc(N(C)C)c3)c(NC(=O)COCc3ccccc3)cc2NC1=O | 69.1 | 70.4 | – | – | Non-Toxic | – | – | – | – | –
COC(=O)CC[C@H]1NC(=O)c2cc(Oc3ccc(Cl)c(N(C)C)c3)c(NC(=O)COCc3ccccc3)cc2NC1=O | 78.1 | 73 | 3550 | 59.9 | – | 2900 | 58.2 | – | – | –
COC(=O)CC[C@H]1NC(=O)c2cc(Oc3cccc(N(C)C)c3)c(NC(=O)COCc3cccc(Cl)c3)cc2NC1=O | 84.1 | 81.8 | 2080 | 71.5 | – | 1290 | 76.7 | – | – | –
COC(=O)CC[C@H]1NC(=O)c2cc(Oc3cccc(N(C)C)c3)c(NC(=O)COCc3cccc(Br)c3)cc2NC1=O | 86.7 | 89.6 | 2280 | 65.9 | – | 1330 | 82.9 | – | – | –
CCCCN(CCCC)C(=O)CC[C@H]1NC(=O)c2cc(Oc3cccc(N(C)C)c3)c(NC(=O)COCc3ccccc3)cc2NC1=O | 88.6 | 82 | 1320 | 85 | – | 1300 | 81.8 | – | – | –
COC(=O)CC[C@H]1NC(=O)c2cc(Oc3cccc(N(C)C)c3)c(NC(=O)COCc3ccc(C(F)(F)F)cc3)cc2NC1=O | 91.9 | 90.7 | 870 | 89 | – | 940 | 89.8 | – | – | –
COC(=O)CC[C@H]1NC(=O)c2cc(Oc3cccc(N(C)C)c3)c(NC(=O)COCc3ccc(C(C)(C)C)cc3)cc2NC1=O | 75.7 | 73.3 | 2390 | 75.2 | – | 1960 | 67.7 | – | – | –
CN(C)c1cccc(Oc2cc3c(cc2NC(=O)COCc2ccccc2)NC(=O)[C@@H](CCC(=O)NC2CC2)NC3=O)c1 | 57 | 57.1 | 7140 | 43.7 | – | 8620 | 35.8 | – | – | –
CN(C)c1cccc(Oc2cc3c(cc2NC(=O)COCc2ccc(C(F)(F)F)cc2)NC(=O)[C@@H](CCC(=O)N2CCC(F)(F)CC2)NC3=O)c1 | 94.8 | 90.9 | 810 | 92.8 | Toxic | 430 | 91.2 | – | – | –
CC(=O)O[C@H]1C(=O)[C@@]2(C)[C@H]([C@H](OC(=O)c3ccccc3)[C@]3(O)C[C@H](OC(=O)[C@H](O)[C@@H](NC(=O)c4ccccc4)c4ccccc4)C(C)=C1C3(C)C)[C@]1(OC(C)=O)CO[C@@H]1C[C@@H]2O | – | – | – | – | – | – | – | inactive | – | –
CCN(CC)C(=O)CC[C@H]1NC(=O)c2cc(Oc3cccc(N(C)C)c3)c(NC(=O)COCc3ccccc3)cc2NC1=O | 76.9 | 80.8 | 3410 | 60.8 | – | 1270 | 80.5 | – | – | –
Nc1nc2ccccc2n1S(=O)(=O)c1ccc(Cl)cc1 | – | – | – | – | – | – | – | – | Active | Active
CN(C)c1cccc(Oc2cc3c(cc2NC(=O)COCc2ccc(Cl)cc2)NC(=O)[C@@H](CCC(=O)N2CCCCC2)NC3=O)c1 | 96.7 | 85.2 | 900 | 91.2 | – | 1060 | 82.9 | – | – | –
